Values joined by “and” are separate entries in the source; they are usually repeats but may differ in a detail not shown here. Identical values can stand only once. One block for each compound: values may come before it.
Experiments:
[1] = target: sigma-1 receptor (Cavia porcellus, UniProt Q60492); experiment: Sigma-1 receptor competitive binding assay; parameters: species or system guinea pig
Method in brief: (§1)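 Sigma-1: guinea pig brain membranes with 3H-PENT. Sigma-2: rat liver membranes from Sprague-Dawley rats with 3H-DTG, plus 1 μM dextrallorphane to mask sigma-1 sites.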

[2] = target: T1, sigma-2 receptor (Rattus norvegicus, UniProt Q5U3Y7); experiment: Sigma-2 receptor competitive binding assay
T1 sequence (Q5U3Y7 1-176): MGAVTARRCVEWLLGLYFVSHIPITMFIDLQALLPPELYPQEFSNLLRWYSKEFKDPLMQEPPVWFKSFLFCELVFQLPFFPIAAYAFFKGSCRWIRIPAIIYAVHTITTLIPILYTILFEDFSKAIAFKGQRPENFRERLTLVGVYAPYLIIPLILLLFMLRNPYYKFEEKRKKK
Method in brief: as §1

[3] = Lipophilicity, shake flask 1-octanol/PBS pH 7.4; format: physicochemical; settings: 1-octanol/phosphate-buffered saline
Method in brief: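 Shake-flask partition: ~500 Kcpm radiotracer added to 1 mL 1-octanol plus 1 mL PBS pH 7.4, in triplicate. Tubes vortexed 3 min and layers allowed to separate. 100 μL aliquots of each phase counted for radioactivity; log P calculated from the counts.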

[4] = test system: B16F1 melanoma cells; experiment: In vitro uptake assay in melanoma cells; format: cell-based, mouse; settings: 1×10^6 cells/tube, 60 min, room temperature, n=3 tubes
Method in brief: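 B16F1 mouse melanoma cells grown in DMEM with 10% FBS at 37°C, 5% CO2. At 80–90% confluence they were trypsinized and resuspended in PBS pH 7.4. Aliquots of 1×10^5, 5×10^5, 8×10^5 and 1×10^6 cells in triplicate tubes got ~200 Kcpm radiotracer for 1 hr at 22°C. Tubes were centrifuged and pellets washed with PBS; wash and pellet were gamma-counted. Uptake = % of total added activity in pellet.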

[5] = test system: B16F1 melanoma tumor xenograft; experiment: Tissue distribution studies in C57 mice bearing B16F1 tumor xenograft; format: in vivo; settings: for F-18 uptake in brain, Percent Injected Dose per gram Tissue / F-18 uptake in heart, Percent Injected Dose per gram Tissue / F-18 uptake in intestine, Percent Injected Dose per gram Tissue / F-18 uptake in kidneys, Percent Injected Dose per gram Tissue / F-18 uptake in liver, Percent Injected Dose per gram Tissue / F-18 uptake in lung, Percent Injected Dose per gram Tissue / F-18 uptake in muscle, Percent Injected Dose per gram Tissue / F-18 uptake in spleen, Percent Injected Dose per gram Tissue / F-18 uptake in the tumor / F-18 uptake in blood, Percent Injected Dose per gram Tissue / F-18 uptake in bone, Percent Injected Dose per gram Tissue: C57 mice bearing B16F1 melanoma tumor xenograft; for F-18 uptake in brain, Percent Injected Dose per gram Tissue / F-18 uptake in heart, Percent Injected Dose per gram Tissue / F-18 uptake in intestine, Percent Injected Dose per gram Tissue / F-18 uptake in kidneys, Percent Injected Dose per gram Tissue / F-18 uptake in liver, Percent Injected Dose per gram Tissue / F-18 uptake in lung, Percent Injected Dose per gram Tissue / F-18 uptake in muscle, Percent Injected Dose per gram Tissue / F-18 uptake in spleen, Percent Injected Dose per gram Tissue / F-18 uptake in blood, Percent Injected Dose per gram Tissue / F-18 uptake in bone, Percent Injected Dose per gram Tissue: tail vein, mean±SEM n=5; for F-18 uptake in the tumor: n=5
Method in brief: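 C57 mice (6–8 weeks) inoculated in the right flank with ~5×10^6 B16F1 cells in 0.1 mL Matrigel:PBS (50:50). Studied once tumors exceeded 200 mm³. ~15 μCi radiotracer in 100 μL saline given by tail vein. Mice euthanized at 30, 60, 120 and 180 min; tissues washed, weighed and gamma-counted against an injected-dose standard. %ID/g ([…], n=5) and tumor-to-tissue ratios reported.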

[6] = Tissue distribution studies in normal ICR mice; format: in vivo; settings: tail vein, mean±SEM n=5
Method in brief: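 Normal ICR mice (6–8 weeks) received ~15 μCi radiotracer in 100 μL saline by tail vein. At 30, 60, 120 and 180 min mice were euthanized; tissues removed, washed with PBS, weighed and gamma-counted with an injected-dose standard. Values expressed as %ID/g; group differences by unpaired Student's t-test, P<0.05.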

[7] = C57 normal mice, cited from earlier work
[8] = C57 mice bearing B16F1 melanoma tumor, 180 min post-injection

sigma-1 receptor, sequence (Q60492 whole entry): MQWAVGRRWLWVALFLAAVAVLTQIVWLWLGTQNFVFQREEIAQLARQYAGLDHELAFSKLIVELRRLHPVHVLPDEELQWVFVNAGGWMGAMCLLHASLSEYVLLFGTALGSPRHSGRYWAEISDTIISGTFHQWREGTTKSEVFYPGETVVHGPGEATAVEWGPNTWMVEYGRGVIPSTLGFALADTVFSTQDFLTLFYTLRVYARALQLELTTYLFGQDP

IC50 [1]: > 1000 nM
IC50 [2]: > 1000 nM
SMILES: CCN(CC)CCNC(=O)c1ccc(F)cc1 [DAFBA, N-(2-diethylaminoethyl)-4-fluorobenzamide]

logP [3]: 1.7
F-18 uptake in brain, Percent Injected Dose per gram Tissue ([5]; 30 min post injection): 2.02 ± 0.35 %ID/g
F-18 uptake in heart, Percent Injected Dose per gram Tissue ([5]; 30 min post injection): 1.25 ± 0.28 %ID/g
F-18 uptake in intestine, Percent Injected Dose per gram Tissue ([5]; 30 min post injection): 1.94 ± 0.51 %ID/g
F-18 uptake in kidneys, Percent Injected Dose per gram Tissue ([5]; 30 min post injection): 4.50 ± 1.33 %ID/g
F-18 uptake in liver, Percent Injected Dose per gram Tissue ([5]; 30 min post injection): 3.27 ± 0.90 %ID/g
F-18 uptake in lung, Percent Injected Dose per gram Tissue ([5]; 30 min post injection): 2.46 ± 1.27 %ID/g
F-18 uptake in muscle, Percent Injected Dose per gram Tissue ([5]; 30 min post injection): 1.09 ± 0.18 %ID/g
F-18 uptake in spleen, Percent Injected Dose per gram Tissue ([5]; 30 min post injection): 2.14 ± 0.41 %ID/g
F-18 uptake in the tumor ([5]; 60 min post injection): 7.00±2.76 %ID/g
F-18 uptake in blood, Percent Injected Dose per gram Tissue ([5]; 60 min post injection): 0.68 ± 0.21 %ID/g
F-18 uptake in bone, Percent Injected Dose per gram Tissue ([5]; 60 min post injection): 0.90 ± 0.27 %ID/g
F-18 uptake in brain, Percent Injected Dose per gram Tissue ([5]; 60 min post injection): 1.68 ± 0.43 %ID/g
F-18 uptake in heart, Percent Injected Dose per gram Tissue ([5]; 60 min post injection): 1.27 ± 0.50 %ID/g
F-18 uptake in intestine, Percent Injected Dose per gram Tissue ([5]; 60 min post injection): 1.98 ± 0.88 %ID/g
F-18 uptake in kidneys, Percent Injected Dose per gram Tissue ([5]; 60 min post injection): 5.38 ± 1.86 %ID/g
F-18 uptake in liver, Percent Injected Dose per gram Tissue ([5]; 60 min post injection): 5.01 ± 2.06 %ID/g
F-18 uptake in lung, Percent Injected Dose per gram Tissue ([5]; 60 min post injection): 2.48 ± 1.27 %ID/g
F-18 uptake in muscle, Percent Injected Dose per gram Tissue ([5]; 60 min post injection): 1.10 ± 0.38 %ID/g
F-18 uptake in spleen, Percent Injected Dose per gram Tissue ([5]; 60 min post injection): 1.83 ± 0.54 %ID/g
F-18 uptake in the tumor ([5]; 120 min post injection): 6.57±1.66 %ID/g
F-18 uptake in bone, Percent Injected Dose per gram Tissue ([5]; 120 min post injection): 0.57 ± 0.32 %ID/g
F-18 uptake in brain, Percent Injected Dose per gram Tissue ([5]; 120 min post injection): 0.64 ± 0.40 %ID/g
F-18 uptake in kidneys, Percent Injected Dose per gram Tissue ([5]; 120 min post injection): 1.41 ± 0.11 %ID/g
F-18 uptake in liver, Percent Injected Dose per gram Tissue ([5]; 120 min post injection): 2.35 ± 1.20 %ID/g
F-18 uptake in lung, Percent Injected Dose per gram Tissue ([5]; 120 min post injection): 1.47 ± 0.47 %ID/g
F-18 uptake in muscle, Percent Injected Dose per gram Tissue ([5]; 120 min post injection): 0.57 ± 0.54 %ID/g
F-18 uptake in spleen, Percent Injected Dose per gram Tissue ([5]; 120 min post injection): 0.71 ± 0.37 %ID/g
F-18 uptake in blood, Percent Injected Dose per gram Tissue ([5]; 180 min post injection): 0.13 ± 0.03 %ID/g
F-18 uptake in bone, Percent Injected Dose per gram Tissue ([5]; 180 min post injection): 0.17 ± 0.05 %ID/g
F-18 uptake in brain, Percent Injected Dose per gram Tissue ([5]; 180 min post injection): 0.29 ± 0.05 %ID/g
F-18 uptake in heart, Percent Injected Dose per gram Tissue ([5]; 180 min post injection): 0.21 ± 0.04 %ID/g
F-18 uptake in kidneys, Percent Injected Dose per gram Tissue ([5]; 180 min post injection): 0.83 ± 0.23 %ID/g
F-18 uptake in muscle, Percent Injected Dose per gram Tissue ([5]; 180 min post injection): 0.17 ± 0.03 %ID/g
F-18 uptake in spleen, Percent Injected Dose per gram Tissue ([5]; 180 min post injection): 0.44 ± 0.25 %ID/g
tumor to blood ratio ([5]; C57 mice bearing B16F1 melanoma tumor, 60 min post-injection): 8.3±3
tumor to liver ratio [5, 8]: 6.33±1.9
tumor to lung ratio [5, 8]: 21.90±4.68 and > 20
tumor to muscle ratio [5, 8]: 32.91±6.11 and > 20
tumor to spleen ratio [5, 8]: 14.90±6.47
F-18 uptake in blood, Percent Injected Dose per gram Tissue ([6]; 30 min post injection): 0.78 ± 0.07 %ID/g
F-18 uptake in bone, Percent Injected Dose per gram Tissue ([6]; 30 min post injection): 0.81 ± 0.19 %ID/g
F-18 uptake in brain, Percent Injected Dose per gram Tissue ([6]; 30 min post injection): 2.16 ± 0.32 %ID/g
F-18 uptake in heart, Percent Injected Dose per gram Tissue ([6]; 30 min post injection): 1.10 ± 0.14 %ID/g
F-18 uptake in kidneys, Percent Injected Dose per gram Tissue ([6]; 30 min post injection): 4.13 ± 0.68 %ID/g
F-18 uptake in liver, Percent Injected Dose per gram Tissue ([6]; 30 min post injection): 3.12 ± 0.62 %ID/g
F-18 uptake in lung, Percent Injected Dose per gram Tissue ([6]; 30 min post injection): 1.75 ± 0.43 %ID/g
F-18 uptake in muscle, Percent Injected Dose per gram Tissue ([6]; 30 min post injection): 0.88 ± 0.13 %ID/g
F-18 uptake in spleen, Percent Injected Dose per gram Tissue ([6]; 30 min post injection): 2.35 ± 0.07 %ID/g
F-18 uptake in blood, Percent Injected Dose per gram Tissue ([6]; 60 min post injection): 0.67 ± 0.05 %ID/g
F-18 uptake in brain, Percent Injected Dose per gram Tissue ([6]; 60 min post injection): 1.54 ± 0.24 %ID/g
F-18 uptake in heart, Percent Injected Dose per gram Tissue ([6]; 60 min post injection): 0.92 ± 0.10 %ID/g
F-18 uptake in intestine, Percent Injected Dose per gram Tissue ([6]; 60 min post injection): 1.39 ± 0.54 %ID/g
F-18 uptake in liver, Percent Injected Dose per gram Tissue ([6]; 60 min post injection): 3.61 ± 0.48 %ID/g
F-18 uptake in lung, Percent Injected Dose per gram Tissue ([6]; 60 min post injection): 1.84 ± 0.41 %ID/g
F-18 uptake in muscle, Percent Injected Dose per gram Tissue ([6]; 60 min post injection): 0.65 ± 0.11 %ID/g
F-18 uptake in spleen, Percent Injected Dose per gram Tissue ([6]; 60 min post injection): 1.87 ± 0.46 %ID/g
F-18 uptake in brain, Percent Injected Dose per gram Tissue ([6]; 120 min post injection): 0.52 ± 0.07 %ID/g
F-18 uptake in heart, Percent Injected Dose per gram Tissue ([6]; 120 min post injection): 0.28 ± 0.05 %ID/g
F-18 uptake in intestine, Percent Injected Dose per gram Tissue ([6]; 120 min post injection): 0.26 ± 0.26 %ID/g
F-18 uptake in kidneys, Percent Injected Dose per gram Tissue ([6]; 120 min post injection): 1.58 ± 0.51 %ID/g
F-18 uptake in blood, Percent Injected Dose per gram Tissue ([6]; 180 min post injection): 0.21 ± 0.03 %ID/g
F-18 uptake in bone, Percent Injected Dose per gram Tissue ([6]; 180 min post injection): 0.24 ± 0.10 %ID/g
F-18 uptake in heart, Percent Injected Dose per gram Tissue ([6]; 180 min post injection): 0.23 ± 0.03 %ID/g
F-18 uptake in intestine, Percent Injected Dose per gram Tissue ([6]; 180 min post injection): 0.40 ± 0.11 %ID/g
F-18 uptake in kidneys, Percent Injected Dose per gram Tissue ([6]; 180 min post injection): 1.34 ± 0.36 %ID/g
F-18 uptake in liver, Percent Injected Dose per gram Tissue ([6]; 180 min post injection): 1.12 ± 0.20 %ID/g
F-18 uptake in lung, Percent Injected Dose per gram Tissue ([6]; 180 min post injection): 0.49 ± 0.07 %ID/g
F-18 uptake in spleen, Percent Injected Dose per gram Tissue ([6]; 180 min post injection): 0.53 ± 0.08 %ID/g
SMILES: CCN(CC)CCNC(=O)c1ccc([18F])cc1 [[^18F]-DAFBA, N-(2-diethylaminoethyl)-4-[^18F]fluorobenzamide]
percent uptake by cells (percent of total added radioactivity) [4]: 5.60±2.67%

SMILES: CCN(CC)CCNC(=O)c1ccc(OC)c(I)c1 [[^*I]IMBA, [^*I]N-(2-diethylaminoethyl) 3-iodo 4-methoxybenzamide]
radioiodine uptake in blood ([7]; 60 min post injection): 0.84±0.08 %ID/g
radioiodine uptake in liver ([7]; 60 min post injection): 3.09±0.45 %ID/g
radioiodine uptake in lungs ([7]; 60 min post injection): 1.06±0.23 %ID/g
radioiodine uptake in intestine [7]: 7.70±4.70 %ID/g
radioiodine uptake in the stomach [7]: 9.72±1.51 %ID/g

From article PMC2880618 (Bioconjugate chemistry, 2009)
